According to ChEMBL document CHEMBL4480404, “Discovery of Lipophilic Bisphosphonates That Target Bacterial Cell Wall and Quinone Biosynthesis” (J Med Chem, 2019):
Converted amounts (≈) assume the structure as drawn. The source made the active and inactive calls. The calls are words filed in the database; no cut-off is given here.

Assays:
[1] = Lipophilicity, log D of the compound at pH 7.4; type: physicochemical; conditions: buffer
[2] = Growth inhibition of HEK293 cells after 24 hrs by MTT assay; type: cell-based; conditions: human, read-out: ED50
Outline: (§1)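 HEK293 cells in DMEM (4.5 g/L glucose) with 10% FBS and 1% penicillin-streptomycin, seeded at 10⁵ cells/mL. Inhibitor from 10 mM stock diluted threefold across 10 wells; 37 °C for 24 or 96 h.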

Bacillus subtilis [3] = assay: Antibacterial activity against Bacillus subtilis (Ehrenberg) Cohn ATCC 6051 in absence of fetal bovine serum after 12 hrs; type: functional; conditions: (Ehrenberg) Cohn ATCC 6051, 12 h, read-out: ED50 (the source's name)
Outline: (§2)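 Log-phase B. subtilis diluted 500-fold into LB containing 0%, 4% or 10% fetal bovine serum. Inhibitor threefold serially diluted across 12 wells from a 100 µM–1 mM start; incubated 12 h at 37 °C with 200 rpm shaking; growth inhibition by OD600.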

Bacillus subtilis [4] = assay: Antibacterial activity against Bacillus subtilis (Ehrenberg) Cohn ATCC 6051 in presence of 10% fetal bovine serum after 12 hrs; type: functional; conditions: (Ehrenberg) Cohn ATCC 6051, 12 h, read-out: ED50 (the source's name); outline: as §2
[5] = Growth inhibition of HEK293 cells after 96 hrs by MTT assay; type: cell-based; conditions: human, read-out: ED50; outline: as §1
Staphylococcus aureus = assay: Antibacterial activity against Staphylococcus aureus Newman after 12 hrs; type: functional; conditions: read-out: ED50 (the source's name)
Outline: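 Log-phase S. aureus culture in tryptic soy broth (OD600 ~0.3, then diluted 500-fold). Inhibitors two-fold serially diluted across 12 wells from a 100 µM–1 mM start; 37 °C, 200 rpm, 12 h; OD600 read for growth inhibition.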

Bacillus subtilis [6] = assay: Antibacterial activity against Bacillus subtilis (Ehrenberg) Cohn ATCC 6051 after 12 hrs; type: functional; conditions: (Ehrenberg) Cohn ATCC 6051, 12 h, read-out: ED50 (the source's name)
Outline: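 Log-phase LB culture (grown to OD600 ~0.3, then diluted 500-fold) exposed to two-fold serial dilutions of inhibitor starting at 100 µM–1 mM across 12 wells; 37 °C, 200 rpm shaking, 12 h. OD600 read and ED50 fitted; duplicate or triplicate.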

[7] = test system: Mycolicibacterium smegmatis; assay: Antibacterial activity against Mycobacterium smegmatis MC2 155 ATCC 700084 after 48 hrs; type: functional; conditions: MC2 155 ATCC 700084, 48 h, read-out: ED50 (the source's name)
Outline: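 Culture grown 36–48 h, diluted 1000-fold in Middlebrook 7H9 with 10% ADC, 0.5% glycerol, 0.05% Tween 80; inhibitors started at 100 µM–1 mM, threefold serial dilution across 10 wells; 37 °C, 200 rpm, 48 h; OD600 read-out.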

Bacillus anthracis = assay: Antibacterial activity against Bacillus anthracis Sterne after 12 hrs; type: functional; conditions: read-out: ED50 (the source's name)
Candida albicans = assay: microbe, parasite or virus in culture; type: functional; conditions: CAI-4, 12 h, read-out: ED50 (the source's name)
[8] = Inhibition of Escherichia coli OPPS using IPP as substrate
[9] = molecular target: T1, Farnesyl pyrophosphate synthase (Homo sapiens, UniProt P14324); assay: Inhibition of human FPPS using IPP and GPP
T1 sequence (P14324 whole entry): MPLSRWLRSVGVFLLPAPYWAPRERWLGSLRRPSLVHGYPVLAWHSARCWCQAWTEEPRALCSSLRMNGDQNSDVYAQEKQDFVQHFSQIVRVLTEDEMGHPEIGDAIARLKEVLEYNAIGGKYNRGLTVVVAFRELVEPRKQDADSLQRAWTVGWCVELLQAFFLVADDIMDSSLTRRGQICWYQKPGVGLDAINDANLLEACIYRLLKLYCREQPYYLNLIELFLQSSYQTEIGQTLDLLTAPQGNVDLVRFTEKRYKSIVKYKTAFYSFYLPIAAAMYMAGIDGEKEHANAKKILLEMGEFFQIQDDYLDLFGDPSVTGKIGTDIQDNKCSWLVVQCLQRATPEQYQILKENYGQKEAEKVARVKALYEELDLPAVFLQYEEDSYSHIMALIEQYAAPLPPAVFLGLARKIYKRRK

[10] = molecular target: T1, Farnesyl pyrophosphate synthase; assay: Inhibition of human FPPS using IPP and GPP as substrate
Outline: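 Expressed HsFPPS at 0.15 μM with 50 μM IPP and 50 μM GPP, 25°C, in 20 mM HEPES pH 7.5, 150 mM NaCl, 500 μM MgCl2. Enzyme preincubated 30 min at room temperature with serially diluted compound. Continuous MESG/PNP phosphate-release read-out, with pyrophosphatase added. At least 3 runs on different days; pooled data fitted by nonlinear regression for IC50.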

[11] = Binding affinity to Staphylococcus aureus HepPPS
Bacillus subtilis [12] = assay: Antibacterial activity against Bacillus subtilis (Ehrenberg) Cohn ATCC 6051 assessed as growth inhibition in presence of HMBPP after 12 hrs; type: functional, organism-based; conditions: (Ehrenberg) Cohn ATCC 6051, 12 h
Outline: (§3)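 Rescue format: log-phase B. subtilis in LB with rescue agent(s) at 50 µM each, alone or as pairwise combinations of UP, MK-4, FPP or HMBPP. Inhibitor diluted threefold across 12 wells from a 100 µM–1 mM start; 37 °C, 200 rpm, 12 h. Growth inhibition read as OD600; ED50-based fold-rescue; duplicate.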

Bacillus subtilis [13] = assay: Antibacterial activity against Bacillus subtilis (Ehrenberg) Cohn ATCC 6051 assessed as growth inhibition in presence of FPP after 12 hrs; type: functional, organism-based; conditions: (Ehrenberg) Cohn ATCC 6051, 12 h; outline: as §3
Bacillus subtilis [14] = assay: Antibacterial activity against Bacillus subtilis (Ehrenberg) Cohn ATCC 6051 assessed as growth inhibition in presence of FPP and UP after 12 hrs; type: functional, organism-based; conditions: (Ehrenberg) Cohn ATCC 6051, 12 h; outline: as §3
Bacillus subtilis [15] = assay: Antibacterial activity against Bacillus subtilis (Ehrenberg) Cohn ATCC 6051 assessed as growth inhibition in presence of HMBPP and MK4 after 12 hrs; type: functional, organism-based; conditions: (Ehrenberg) Cohn ATCC 6051, 12 h; outline: as §3
Clostridioides difficile [16] = assay: Antibacterial activity against Clostridioides difficile ATCC 43255 after 48 hrs; type: functional; conditions: ATCC 43255, 48 h
Outline: (§4)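 Grown anaerobically 48 h at 37 °C on brain heart infusion agar supplemented with yeast extract, L-cysteine, vitamin K1 and hemin. Inoculum set to a 0.5 McFarland standard, then diluted in supplemented BHI broth to ~5 × 10^5 CFU/mL. Broth dilution over 64–0.5 μM, incubated anaerobically 48 h at 37 °C. MIC read visually as lowest concentration inhibiting growth.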

Clostridioides difficile [17] = assay: Antibacterial activity against Clostridioides difficile ATCC 1870 after 48 hrs; type: functional; conditions: ATCC 1870, 48 h; outline: as §4
Bacillus subtilis [18] = assay: Antibacterial activity against Bacillus subtilis (Ehrenberg) Cohn ATCC 6051 assessed as growth inhibition in presence of MK7 after 12 hrs; type: functional, organism-based
Bacillus subtilis [19] = assay: Antibacterial activity against Bacillus subtilis (Ehrenberg) Cohn ATCC 6051 assessed as growth inhibition in presence of decaprenyl phosphate after 12 hrs; type: functional, organism-based

CC(C)CCCC(C)c1cnc(NCC(P(=O)(O)O)P(=O)(O)O)s1 (stereo not given)
logD ([1]; read-out: logD): -2.96

CC(C)CCCC(C)CCOc1cccc(NCC(P(=O)(O)O)P(=O)(O)O)n1 (stereo not given)
logD ([1]; read-out: logD): -2.24

CC(C)CCCC(C)CCCC(C)CCCC(C)CCOc1ccc[n+](CC(P(=O)([O-])O)P(=O)(O)O)c1 (stereo not given)
logD ([1]; read-out: logD): -1.85

CC(C)CCCC(C)CCOc1ccc[n+](CC(O)(P(=O)([O-])O)P(=O)(O)O)c1 (stereo not given)
GI50 at 24 h [2]: 1100 µM

CC(C)CCCC(C)CCCc1cc[n+](CC(P(=O)([O-])O)P(=O)(O)O)cc1 (stereo not given)
GI50 at 24 h [2]: 700 µM
EC50 (Bacillus subtilis [3]): 2.3 µg/mL (≈ 5.46 µM)
EC50 (Bacillus subtilis [4]): 78 µg/mL
GI50 at 96 h [5]: > 1000 µM
logD [1]: -4.71

CCCCCCCCOc1cccc(C(=O)Nc2ccc(F)cc2C(=O)O)c1
EC50 (Staphylococcus aureus): 3 to 8 µg/mL
EC50 (Bacillus subtilis [6]): 3 to 8 µg/mL
EC50 [7]: 3 to 8 µg/mL
EC50 (Bacillus anthracis): 3 to 8 µg/mL
EC50 (Candida albicans): > 50 µg/mL

CC(C)CCCC(C)CCn1cc[n+](CC(P(=O)([O-])O)P(=O)(O)O)c1 (stereo not given)
GI50 at 24 h [2]: 420 µM

O=P(O)(O)C(O)(Cc1cccc(-c2cccc3c2oc2ccccc23)c1)P(=O)(O)O
EC50 (Candida albicans): > 50 µg/mL

CC(C)CCCC(C)CCCC(C)CCOc1ccc[n+](CC(P(=O)([O-])O)P(=O)(O)O)c1 (stereo not given)
logD ([1]; read-out: logD): -3.48

CC(C)CCCC(C)CCCn1cc[n+](CC(P(=O)([O-])O)P(=O)(O)O)c1 (stereo not given)
GI50 at 24 h [2]: 440 µM
logD [1]: -5.65

CC(C)CCCC(C)CCCc1cccc(NCC(P(=O)(O)O)P(=O)(O)O)n1 (stereo not given)
EC50 (Staphylococcus aureus): 73 µM
EC50 (Bacillus subtilis [6]): 60 µM
EC50 [7]: 210 µM
EC50 (Bacillus anthracis): 6.9 µM
GI50 at 24 h [2]: 1100 µM
logD ([1]; read-out: logD): -2

CC(C)CCCC(C)CCSc1cc[n+](CC(P(=O)([O-])O)P(=O)(O)O)cc1 (stereo not given)
GI50 at 24 h [2]: 1000 µM
logD [1]: -5.08

O=P([O-])(O)C(C[n+]1ccc(-c2ccc3oc4ccccc4c3c2)cc1)P(=O)(O)O (stereo not given)
EC50 (Candida albicans): > 50 µg/mL

CCCCCCCCCCCCCCOc1cccc(O)c1C(=O)O
EC50 (Candida albicans): > 50 µg/mL

CC(C)CCCC(C)CCSc1ccc[n+](CC(P(=O)([O-])O)P(=O)(O)O)c1 (stereo not given)
GI50 at 24 h [2]: 510 µM
logD [1]: -5.09

CCCCCCCCCCOc1ccc[n+](CC(P(=O)([O-])O)P(=O)(O)O)c1 (stereo not given)
EC50 (Candida albicans): > 50 µg/mL
IC50 [8]: 0.006 to 0.02 µM

CC(C)CCCC(C)CCOc1ccnc(NCC(P(=O)(O)O)P(=O)(O)O)c1 (stereo not given)
logD ([1]; read-out: logD): -2.31

CCCCCCCCCCOc1cccc(CC(O)(P(=O)(O)O)P(=O)(O)O)c1
IC50 [8]: 11 µM
IC50 [9]: 550 µM

CC(C)CCCC(C)CCOc1cc[n+](CC(P(=O)([O-])O)P(=O)(O)O)cc1 (stereo not given)
GI50 at 24 h [2]: ≥ 1000 µM
EC50 (Bacillus subtilis [3]): 5.7 µg/mL (≈ 13.5 µM)
EC50 (Bacillus subtilis [4]): 28 µg/mL
GI50 at 96 h [5]: 800 µM
IC50 [10]: 100 µM
logD [1]: -5.82

CCCCCCCCCCCCCc1ccc[n+](CC(P(=O)([O-])O)P(=O)(O)O)c1 (stereo not given)
GI50 at 24 h [2]: 48 µM
logD ([1]; read-out: logD): -3.65

CC(C)CCCC(C)CCNc1ccc[n+](CC(P(=O)([O-])O)P(=O)(O)O)c1 (stereo not given)
GI50 at 24 h [2]: 440 µM

CC(C)CCCC(C)CCOc1ccnc(NC(P(=O)(O)O)P(=O)(O)O)c1 (stereo not given)
GI50 at 24 h [2]: 1300 µM
logD ([1]; read-out: logD): -1.63

CC(C)CCCC(C)CCCc1ccc[n+](CC(P(=O)([O-])O)P(=O)(O)O)c1 (stereo not given)
GI50 at 24 h [2]: 460 µM
EC50 (Bacillus subtilis [3]): 2.4 µg/mL (≈ 5.7 µM)
EC50 (Bacillus subtilis [4]): 1.7 µg/mL
logD [1]: -4.71

CCCCCCCCCCCc1ccc[n+](CC(P(=O)([O-])O)P(=O)(O)O)c1 (stereo not given)
GI50 at 24 h [2]: 220 µM
EC50 (Bacillus subtilis [4]): 2 µg/mL
logD [1]: -4.07

O=P([O-])(O)C(Cn1cc[n+](CCCc2ccc(F)c(F)c2)c1)P(=O)(O)O (stereo not given)
EC50 (Staphylococcus aureus): 30 µg/mL
EC50 (Bacillus subtilis [6]): > 100 µg/mL
EC50 (Bacillus anthracis): > 100 µg/mL
EC50 (Candida albicans): 2 µg/mL (≈ 4.88 µM)
GI50 at 24 h [2]: 600 µM
EC50 (Bacillus subtilis [3]): 26 µg/mL (≈ 63.4 µM)
EC50 (Bacillus subtilis [4]): 38 µg/mL

CC(C)CCCC(C)CCOc1cc(NCC(P(=O)(O)O)P(=O)(O)O)ccn1 (stereo not given)
GI50 at 24 h [2]: 1200 µM
logD ([1]; read-out: logD): -3.1

CC(C)CCCC(C)CCc1cnc(NCC(P(=O)(O)O)P(=O)(O)O)s1 (stereo not given)
logD ([1]; read-out: logD): -2.12

CC(C)=CCC/C(C)=C/CC/C(C)=C/COP(=O)(O)OP(=O)(O)O [FARNESYL DIPHOSPHATE]
Kd [11]: 35 µM

CC(C)CCCC(C)CCOc1ccc[n+](CC(P(=O)([O-])O)P(=O)(O)O)c1 (stereo not given)
GI50 at 24 h [2]: 620 µM
IC50 (Bacillus subtilis [12]): 2.1 µg/mL
IC50 (Bacillus subtilis [13]): 3.5 µg/mL
IC50 (Bacillus subtilis [14]): 8.9 µg/mL
IC50 (Bacillus subtilis [15]): 8.9 µg/mL
MIC (Clostridioides difficile [16]): 6.8 µg/mL (≈ 16.1 µM)
MIC (Clostridioides difficile [17]): 6.8 µg/mL (≈ 16.1 µM)
EC50 (Bacillus subtilis [3]): 1 µg/mL (≈ 2.36 µM)
EC50 (Bacillus subtilis [4]): 1.7 µg/mL
GI50 at 96 h [5]: 76 µM
IC50 [10]: 0.23 µM
IC50 [9]: 0.23 µM
Activity (Bacillus subtilis [18]): Active
Activity (Bacillus subtilis [19]): Active

CC(C)CCCC(C)CCc1csc(NCC(P(=O)(O)O)P(=O)(O)O)n1 (stereo not given)
logD ([1]; read-out: logD): -2.36
